Activity calls are given as the source filed them. The rule behind the calls is not given here.
Key:
A549 [1] = assay: Induction of apoptosis in human A549 cells assessed as viable cells at 5 uM after 24 hrs by annexin V/PI staining-based FACS analysis (reference value: 91.1 %); conditions: A549, 24 h
A549 [2] = assay: Cell cycle arrest in human A549 cells assessed as accumulation at G2/M phase at 5 uM after 48 hrs by flow cytometry (reference value: 25.4 %); type: functional
A549 [3] = assay: Induction of apoptosis in human A549 cells assessed as increase in PARP protein cleavage at 5 uM after 24 hrs by Western blot analysis; type: functional, cell-based
Outline: (§1)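 Cells treated 24 h without compound or at 1, 3 or 5 µM. Pro-caspase-3, pro-caspase-9 and PARP cleavage assessed by Western blot.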

A549 [4] = assay: Cell cycle arrest in human A549 cells assessed as accumulation at sub-G1 phase at 5 uM after 48 hrs by flow cytometry (reference value: 4.9 %); type: functional
A549 [5] = assay: Induction of apoptosis in human A549 cells assessed as reduction in pro-caspase-3 expression at 5 uM after 24 hrs by Western blot analysis; type: functional, cell-based
Outline: as §1

A549 [6] = assay: Induction of apoptosis in human A549 cells assessed as late apoptotic cells at 1 uM after 24 hrs by annexin V/PI staining-based FACS analysis (reference value: 3.5 %)
A549 [7] = assay: Ratio of KYS05090 IC50 to compound IC50 for human A549 cells after 48 hrs by MTT assay; type: functional
A549 [8] = assay: Induction of apoptosis in human A549 cells assessed as viable cells at 3 uM after 24 hrs by annexin V/PI staining-based FACS analysis (reference value: 91.1 %); conditions: A549, 24 h
A549 [9] = assay: Induction of apoptosis in human A549 cells assessed as late apoptotic cells at 3 uM after 24 hrs by annexin V/PI staining-based FACS analysis (reference value: 3.5 %)
MIA PaCa-2 [10] = assay: (§2) Cytotoxicity against human MIAPaCa2 cells after 48 hrs by MTT assay; type: functional, cell-based
Outline: (§3)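 Cells seeded and grown 24 h, then exposed 48 h to a range of concentrations in DMSO (final 0.1%), with vehicle controls at equal DMSO. Medium replaced with 0.5 mg/mL MTT in RPMI with 10% FBS for 2 h at 37 °C, reduced dye dissolved in DMSO, absorbance read at 540 nm. Triplicates; IC50 from dose–response.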

[11] = as §2; type: functional, cell-based; conditions: MIA PaCa-2, 48 h
Outline: as §3

A549 [12] = assay: Induction of apoptosis in human A549 cells assessed as necrotic cells at 3 uM after 24 hrs by annexin V/PI staining-based FACS analysis (reference value: 2.8 %)
A549 [13] = assay: Cell cycle arrest in human A549 cells assessed as accumulation at G0/G1 phase at 5 uM after 48 hrs by flow cytometry (reference value: 57.8 %); type: functional
A549 [14] = assay: Cytotoxicity against human A549 cells after 48 hrs by MTT assay; type: functional, cell-based; conditions: for IC50: A549, 48 h
Outline: as §3

A549 [15] = assay: Induction of apoptosis in human A549 cells assessed as early apoptotic cells at 5 uM after 24 hrs by annexin V/PI staining-based FACS analysis (reference value: 2.6 %)
MIA PaCa-2 [16] = assay: Ratio of KYS05090 IC50 to compound IC50 for human MIAPaCa2 cells after 48 hrs by MTT assay; type: functional
A549 [17] = assay: Induction of apoptosis in human A549 cells assessed as viable cells at 1 uM after 24 hrs by annexin V/PI staining-based FACS analysis (reference value: 91.1 %); conditions: A549, 24 h
A549 [18] = assay: Induction of apoptosis in human A549 cells assessed as reduction in pro-caspase-9 expression at 5 uM after 24 hrs by Western blot analysis; type: functional, cell-based
Outline: as §1

A549 [19] = assay: Induction of apoptosis in human A549 cells assessed as necrotic cells at 1 uM after 24 hrs by annexin V/PI staining-based FACS analysis (reference value: 2.8 %)
A549 [20] = assay: Cell cycle arrest in human A549 cells assessed as accumulation at sub-G1 phase at 5 uM after 24 hrs by flow cytometry (reference value: 7.8 %); type: functional
[21] = molecular target: T1, Voltage-dependent T-type calcium channel subunit alpha-1G (Homo sapiens, UniProt O43497); assay: Inhibition of T-type CaV3.1 channel (unknown origin) expressed in HEK293 cells assessed as inhibition of calcium current at 1 uM by whole cell patch-clamp method; type: cell-based
A549 [22] = assay: Cell cycle arrest in human A549 cells assessed as accumulation at S phase at 5 uM after 48 hrs by flow cytometry (reference value: 12.0 %); type: functional
A549 [23] = assay: Induction of apoptosis in human A549 cells assessed as necrotic cells at 5 uM after 24 hrs by annexin V/PI staining-based FACS analysis (reference value: 2.8 %)
A549 [24] = assay: Induction of apoptosis in human A549 cells assessed as early apoptotic cells at 1 uM after 24 hrs by annexin V/PI staining-based FACS analysis (reference value: 2.6 %)
A549 [25] = assay: Induction of apoptosis in human A549 cells assessed as late apoptotic cells at 5 uM after 24 hrs by annexin V/PI staining-based FACS analysis (reference value: 3.5 %)
A549 [26] = assay: Cell cycle arrest in human A549 cells assessed as accumulation at S phase at 5 uM after 24 hrs by flow cytometry (reference value: 17.6 %); type: functional
A549 [27] = assay: Cell cycle arrest in human A549 cells assessed as accumulation at G0/G1 phase at 5 uM after 24 hrs by flow cytometry (reference value: 53.1 %); type: functional
A549 [28] = assay: Selectivity ratio of IC50 for human A549 cells to IC50 for human MIAPaCa2 cells; type: functional
A549 [29] = assay: Induction of apoptosis in human A549 cells assessed as early apoptotic cells at 3 uM after 24 hrs by annexin V/PI staining-based FACS analysis (reference value: 2.6 %)
A549 [30] = assay: Cell cycle arrest in human A549 cells assessed as accumulation at G2/M phase at 5 uM after 24 hrs by flow cytometry (reference value: 21.6 %); type: functional
[31] = molecular target: T1, Voltage-dependent T-type calcium channel subunit alpha-1G; assay: Inhibition of T-type CaV3.1 channel (unknown origin) expressed in HEK293 cells assessed as inhibition of calcium current by whole cell patch-clamp method; type: cell-based
A549 [32] = assay: Cell cycle arrest in human A549 cells assessed as accumulation at G0/G1 phase at 10 uM after 48 hrs by flow cytometry (reference value: 57.8 %); type: functional
A549 [33] = assay: Cell cycle arrest in human A549 cells assessed as accumulation at sub-G1 phase at 10 uM after 24 hrs by flow cytometry (reference value: 7.8 %); type: functional
A549 [34] = assay: Cell cycle arrest in human A549 cells assessed as accumulation at G0/G1 phase at 10 uM after 24 hrs by flow cytometry (reference value: 53.1 %); type: functional
A549 [35] = assay: Cell cycle arrest in human A549 cells assessed as accumulation at S phase at 10 uM after 48 hrs by flow cytometry (reference value: 12.0 %); type: functional
A549 [36] = assay: Cell cycle arrest in human A549 cells assessed as accumulation at G2/M phase at 10 uM after 48 hrs by flow cytometry (reference value: 25.4 %); type: functional
A549 [37] = assay: Cell cycle arrest in human A549 cells assessed as accumulation at S phase at 10 uM after 24 hrs by flow cytometry (reference value: 17.6 %); type: functional
A549 [38] = assay: Cell cycle arrest in human A549 cells assessed as accumulation at G2/M phase at 10 uM after 24 hrs by flow cytometry (reference value: 21.6 %); type: functional
A549 [39] = assay: Cell cycle arrest in human A549 cells assessed as accumulation at sub-G1 phase at 10 uM after 48 hrs by flow cytometry (reference value: 4.9 %); type: functional

T1 sequence (O43497 whole entry): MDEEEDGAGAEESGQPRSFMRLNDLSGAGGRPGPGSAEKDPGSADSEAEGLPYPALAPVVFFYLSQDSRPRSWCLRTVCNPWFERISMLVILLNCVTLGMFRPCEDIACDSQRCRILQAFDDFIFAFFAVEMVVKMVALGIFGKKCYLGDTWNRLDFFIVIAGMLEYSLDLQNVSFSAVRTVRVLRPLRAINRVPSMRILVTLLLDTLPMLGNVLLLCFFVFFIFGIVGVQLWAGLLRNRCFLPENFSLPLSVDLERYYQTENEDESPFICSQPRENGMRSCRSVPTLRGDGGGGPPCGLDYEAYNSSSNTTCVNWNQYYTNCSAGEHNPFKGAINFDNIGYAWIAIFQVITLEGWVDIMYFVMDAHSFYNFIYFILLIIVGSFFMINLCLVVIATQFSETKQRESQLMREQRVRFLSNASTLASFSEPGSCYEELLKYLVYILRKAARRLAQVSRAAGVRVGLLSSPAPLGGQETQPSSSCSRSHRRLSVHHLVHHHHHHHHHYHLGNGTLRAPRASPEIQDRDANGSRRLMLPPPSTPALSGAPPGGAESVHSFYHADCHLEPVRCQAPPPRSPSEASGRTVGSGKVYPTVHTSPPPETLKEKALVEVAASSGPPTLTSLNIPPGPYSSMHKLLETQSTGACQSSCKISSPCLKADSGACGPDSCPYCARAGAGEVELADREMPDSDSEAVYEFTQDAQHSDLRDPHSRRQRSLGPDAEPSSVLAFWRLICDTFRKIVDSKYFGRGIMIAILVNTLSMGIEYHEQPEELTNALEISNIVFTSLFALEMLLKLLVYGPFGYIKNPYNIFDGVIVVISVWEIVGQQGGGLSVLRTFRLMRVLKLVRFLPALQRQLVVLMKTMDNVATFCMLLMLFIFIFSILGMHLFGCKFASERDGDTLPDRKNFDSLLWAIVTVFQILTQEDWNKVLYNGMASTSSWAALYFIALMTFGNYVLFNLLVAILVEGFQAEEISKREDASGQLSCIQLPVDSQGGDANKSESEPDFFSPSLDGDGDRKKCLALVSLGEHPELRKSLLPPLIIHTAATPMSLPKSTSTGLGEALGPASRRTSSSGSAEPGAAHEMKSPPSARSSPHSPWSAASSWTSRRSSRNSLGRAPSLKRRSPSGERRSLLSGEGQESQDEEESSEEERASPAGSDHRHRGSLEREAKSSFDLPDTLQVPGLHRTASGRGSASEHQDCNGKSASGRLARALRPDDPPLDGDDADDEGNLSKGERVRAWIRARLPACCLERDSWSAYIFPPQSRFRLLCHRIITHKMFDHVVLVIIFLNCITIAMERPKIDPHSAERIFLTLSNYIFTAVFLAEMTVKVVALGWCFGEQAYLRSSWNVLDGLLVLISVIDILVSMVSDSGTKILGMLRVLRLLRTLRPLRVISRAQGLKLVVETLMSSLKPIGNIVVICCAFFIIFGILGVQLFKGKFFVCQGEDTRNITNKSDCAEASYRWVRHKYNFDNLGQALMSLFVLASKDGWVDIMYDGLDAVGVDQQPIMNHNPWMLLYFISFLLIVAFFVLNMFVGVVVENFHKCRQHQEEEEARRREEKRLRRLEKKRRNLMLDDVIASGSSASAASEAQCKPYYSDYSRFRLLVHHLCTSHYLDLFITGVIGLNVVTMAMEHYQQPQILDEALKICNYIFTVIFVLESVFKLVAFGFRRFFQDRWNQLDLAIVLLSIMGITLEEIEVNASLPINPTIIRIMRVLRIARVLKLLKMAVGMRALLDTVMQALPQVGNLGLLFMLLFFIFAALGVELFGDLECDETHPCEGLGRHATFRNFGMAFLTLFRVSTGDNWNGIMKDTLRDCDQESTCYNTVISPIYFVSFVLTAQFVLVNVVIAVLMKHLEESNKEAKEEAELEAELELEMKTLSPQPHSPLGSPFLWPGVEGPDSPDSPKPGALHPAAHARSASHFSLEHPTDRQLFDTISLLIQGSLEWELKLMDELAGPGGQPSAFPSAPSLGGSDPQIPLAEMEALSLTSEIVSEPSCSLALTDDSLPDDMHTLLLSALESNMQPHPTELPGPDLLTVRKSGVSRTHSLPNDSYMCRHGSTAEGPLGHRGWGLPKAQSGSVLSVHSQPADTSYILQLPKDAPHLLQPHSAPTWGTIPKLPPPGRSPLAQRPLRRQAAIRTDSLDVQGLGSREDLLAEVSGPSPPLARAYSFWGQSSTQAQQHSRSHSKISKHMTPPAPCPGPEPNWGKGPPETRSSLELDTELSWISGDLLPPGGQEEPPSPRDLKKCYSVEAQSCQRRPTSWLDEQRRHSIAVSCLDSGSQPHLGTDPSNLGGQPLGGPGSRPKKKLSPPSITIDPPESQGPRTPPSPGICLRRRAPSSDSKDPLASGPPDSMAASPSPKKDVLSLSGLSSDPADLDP

CN(C)CCN1CCN(C2=Nc3ccccc3C(CC(=O)NCc3ccccc3)N2c2ccc(C3CCCCC3)cc2)CC1.Cl (stereo unspecified)
viability at 5 µM (A549 [1]): 53.4%
Activity (A549 [2]): 1.9%
Activity (A549 [3]): Active
Activity (A549 [4]): 77.8%
Activity (A549 [5]): Active
Activity (A549 [6]): 3.2%
Ratio IC50 (A549 [7]): 2
viability at 3 µM (A549 [8]): 67.4%
Activity (A549 [9]): 1.9%
inhibition (MIA PaCa-2 [10]): Dose-dependent effect
IC50 [11]: 930 nM
Activity (A549 [12]): 0.3%
Activity (A549 [13]): 15.7%
inhibition (A549 [14]): Dose-dependent effect
IC50 (A549 [14]): 2.25 µM
Activity (A549 [15]): 32.1%
Ratio IC50 (MIA PaCa-2 [16]): 2
viability at 1 µM (A549 [17]): 91.8%
Activity (A549 [18]): Active
Activity (A549 [19]): 2.5%
Activity (A549 [20]): 15.8%
inhibition [21]: 53.2%
Activity (A549 [22]): 4.6%
Activity (A549 [23]): 1.3%
Activity (A549 [24]): 2.5%
Activity (A549 [25]): 13.3%
Activity (A549 [26]): 12.8%
Activity (A549 [27]): 55.4%
Ratio IC50 (A549 [28]): 2
Activity (A549 [29]): 30.4%
Activity (A549 [30]): 16%
IC50 [31]: 1040 nM

CN(C)CCN1CCN(C2=Nc3ccccc3C(CC(=O)NCc3ccc([N+](=O)[O-])cc3)N2c2ccc(-c3ccccc3)cc2)CC1.Cl (stereo unspecified)
IC50 [11]: 2180 nM
IC50 (A549 [14]): 4.69 µM
inhibition [21]: 38.1%
Ratio IC50 (A549 [28]): 2

CN(C)CCN1CCN(C2=Nc3ccccc3C(CC(=O)OCc3ccccc3)N2c2ccc(-c3ccccc3)cc2)CC1 (stereo unspecified)
IC50 [11]: 2700 nM
IC50 (A549 [14]): 4.29 µM
inhibition [21]: 46.4%
Ratio IC50 (A549 [28]): 2
IC50 [31]: 1810 nM

CC(C)c1ccc(N2C(N3CCN(CCN(C)C)CC3)=Nc3ccccc3C2CC(=O)NCc2ccccc2)cc1.Cl (stereo unspecified)
IC50 [11]: 3020 nM
IC50 (A549 [14]): 7.57 µM
inhibition [21]: 39.2%
Ratio IC50 (A549 [28]): 2

COCC(=O)O[C@]1(CCN(C)CCCc2nc3ccccc3[nH]2)CCc2cc(F)ccc2[C@@H]1C(C)C [MIBEFRADIL]
IC50 [11]: 18400 nM
IC50 (A549 [14]): 24.8 µM
Activity (A549 [32]): 66.8%
Activity (A549 [33]): 9.6%
Activity (A549 [34]): 66.1%
Activity (A549 [35]): 12%
Activity (A549 [36]): 11.2%
Activity (A549 [37]): 10.9%
Activity (A549 [38]): 13.4%
Activity (A549 [39]): 10%

COc1ccc(CNC(=O)CC2c3ccccc3N=C(N(C)CCCCCCN(C)C)N2c2ccc3ccccc3c2)cc1.Cl (stereo unspecified)
IC50 [11]: 3990 nM
IC50 (A549 [14]): 6.65 µM
inhibition [21]: 55.2%
Ratio IC50 (A549 [28]): 2
IC50 [31]: 730 nM

CN(C)CCCCCCN(C)C1=Nc2ccccc2C(CC(=O)NCc2ccccc2)N1c1ccc2ccccc2c1.Cl (stereo unspecified)
IC50 [11]: 2540 nM
IC50 (A549 [14]): 5.44 µM
inhibition [21]: 26.4%
Ratio IC50 (A549 [28]): 2

CN(C)CCCCCN(C)C1=Nc2ccccc2C(CC(=O)NCc2ccccc2)N1c1ccc(-c2ccccc2)cc1.Cl.Cl (stereo unspecified)
Activity (A549 [2]): 0.1%
Activity (A549 [4]): 98.1%
IC50 [11]: 1940 nM
Activity (A549 [13]): 1.2%
IC50 (A549 [14]): 4.07 µM
Activity (A549 [20]): 55.3%
inhibition [21]: 76.6%
Activity (A549 [22]): 0.6%
Activity (A549 [26]): 8.8%
Activity (A549 [27]): 33.6%
Ratio IC50 (A549 [28]): 2
Activity (A549 [30]): 2.2%

CN(C)C(=O)NCCCN(C)C1=Nc2ccccc2C(CC(=O)NCc2ccc(F)cc2)N1c1ccc(-c2ccccc2)cc1.Cl (stereo unspecified)
IC50 [11]: 7430 nM
IC50 (A549 [14]): 15 µM
inhibition [21]: 53.5%
Ratio IC50 (A549 [28]): 2
IC50 [31]: 600 nM

CN(C)CCN1CCN(C2=Nc3ccccc3C(CC(=O)NCc3ccc(N(S(C)(=O)=O)S(C)(=O)=O)cc3)N2c2ccc(-c3ccccc3)cc2)CC1.Cl (stereo unspecified)
IC50 [11]: 16100 nM
IC50 (A549 [14]): 20.7 µM
inhibition [21]: 64.3%
Ratio IC50 (A549 [28]): 2
IC50 [31]: 520 nM

Source: ChEMBL document CHEMBL3232892, “Inhibition of cellular proliferation and induction of apoptosis in human lung adenocarcinoma A549 cells by T-type calcium channel antagonist” (Bioorg Med Chem Lett, 2014)
